The text below walks through data of ChEMBL document CHEMBL2034980, “N⁴-Phenyl-substituted 2-acetylpyridine thiosemicarbazones: cytotoxicity against human tumor cells, structure-activity relationship studies and investigation on the mechanism of action” (Bioorg Med Chem, 2012).

Experiment [1] can be described thus: (§1) Cytotoxicity against human U87 cells expressing wild-type p53 after 48 hrs by MTT assay. Type of experiment: functional, cell-based, U-87MG ATCC. Conditions: U-87 MG. The method, boiled down:
(§2)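 MTT assay. Cells were grown in DMEM with 10% FBS and penicillin/streptomycin at 37 °C under 5% CO2, seeded at 1–2×10^3 cells/well and treated 12 h later with 1×10^-12 to 1×10^-5 M ([…] from DMSO stock, final DMSO <0.5%) for 48 h. MTT was added at 0.5 mg mL⁻¹, formazan dissolved in DMSO and read at 570 nm. IC50 is the concentration giving 50% cytotoxicity. Quadruplicates, ≥3 independent experiments.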

Experiment [2] has as its system MCF7. Kind of experiment: Cytotoxicity against human MCF7 cells after 48 hrs by MTT assay. In kind it is functional, cell-based. Conditions: for IC50: MCF7, 48 h. The method, boiled down:
as §2
(Formazan colour is commonly taken as a measure of viable cells.)

Experiment [3] deals with T98G. Kind of experiment: Cytotoxicity against human T98G cells expressing mutant p53 after 48 hrs by MTT assay. Type of experiment: functional, cell-based. The method, boiled down: as §2
For experiment [4], the system named is U-87MG ATCC. Described as §1. Type of experiment: functional, cell-based. In outline: as §2
Experiment [5] relates to U-87MG ATCC. Kind of experiment: Induction of apoptosis in human U87 cells assessed as appearance of autophagolysosomes at 1 uM after 48 hrs by acridine orange/ethidium bromide staining-based microscopy. In kind it is functional, cell-based. In outline:
(§3)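 After 48 h at 1 μM, cells were incubated for 15 min in serum-free medium containing 1 μg mL⁻¹ acridine orange and 1 μg mL⁻¹ ethidium bromide. The medium was removed and cells imaged by inverted fluorescence microscopy (530–650 nm). Green/orange nuclear patterns and acidic cytoplasmic vacuoles were scored.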

The subject of experiment [6] is U-87MG ATCC. The experiment is described as follows: Induction of apoptosis in human U87 cells assessed as DNA fragmentation at 1 uM after 48 hrs by DAPI staining. In kind it is functional, cell-based. The method, boiled down:
(§4)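 Cells were treated at 1 μM for 48 h, washed in PBS and fixed in 70% methanol for 30 min at room temperature. They were stained with 0.4 μg mL⁻¹ DAPI for 1 h in the dark, and nuclear condensation and fragmentation were scored by fluorescence microscopy (385–410 nm).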

For experiment [7], the system named is T98G. Kind of experiment: Induction of apoptosis in human T98G cells assessed as irregularities in cellular shape at 1 uM after 48 hrs by DAPI staining. In kind it is functional, cell-based.
Experiment [8] has as its system MCF7. Kind of experiment: Induction of apoptosis in human MCF7 cells assessed as appearance of autophagolysosomes at 1 uM after 48 hrs by acridine orange/ethidium bromide staining-based microscopy. Type of experiment: functional, cell-based. The method, boiled down:
as §3

For experiment [9], the system named is U-87MG ATCC. Kind of experiment: Induction of apoptosis in human U87 cells assessed as cell shrinkage at 1 uM after 48 hrs by DAPI staining. In kind it is functional, cell-based.
A short description of experiment [10]: Haemolytic activity in human RBC after 1 hr by photometry. Type of experiment: ADME, cell-based. Conditions: Erythrocyte. The method, boiled down: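 Human EDTA blood was spun at 700xg for 10 min and the erythrocytes washed three times in cold PBS pH 7.4, then resuspended in it. Cells were incubated with varying compound concentrations for 1 h at 37 °C with shaking. After centrifugation, released haemoglobin was read at 540 nm to give the IC50. Mean ± SD, n = 4.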

The subject of experiment [11] is U-87MG ATCC. The experiment is described as follows: Induction of apoptosis in human U87 cells assessed as chromatin condensation at 1 uM after 48 hrs by DAPI staining. In kind it is functional, cell-based. In outline: as §4
In experiment [12] the test system is U-87MG ATCC. The experiment is described as follows: Induction of apoptosis in human U87 cells assessed as membrane blebbing at 1 uM after 48 hrs by DAPI staining. Type of experiment: functional, cell-based.
Experiment [13] has as its system U-87MG ATCC. Kind of experiment: Induction of apoptosis in human U87 cells assessed as chromatin condensation at 1 uM after 48 hrs by acridine orange/ethidium bromide staining-based microscopy. In kind it is functional, cell-based. The method, boiled down: as §3
In experiment [14] the test system is MCF7. The experiment is described as follows: Induction of apoptosis in human MCF7 cells assessed as chromatin condensation at 1 uM after 48 hrs by acridine orange/ethidium bromide staining-based microscopy. In kind it is functional, cell-based. In outline:
as §3

Experiment [15] relates to MCF7. The experiment is described as follows: Induction of apoptosis in human MCF7 cells assessed as chromatin condensation at 1 uM after 48 hrs by DAPI staining. In kind it is functional, cell-based. In outline:
as §4

For experiment [16], the system named is T98G. Kind of experiment: Induction of apoptosis in human T98G cells assessed as chromatin condensation at 1 uM after 48 hrs by DAPI staining. In kind it is functional, cell-based. The method, boiled down: as §4
Experiment [17] relates to T98G. The experiment is described as follows: Induction of apoptosis in human T98G cells assessed as membrane blebbing at 1 uM after 48 hrs […]. In kind it is functional, cell-based.
Experiment [18] relates to T98G. The experiment is described as follows: Induction of apoptosis in human T98G cells assessed as DNA fragmentation at 1 uM after 48 hrs by DAPI staining. In kind it is functional, cell-based. The method, boiled down:
as §4

The subject of experiment [19] is T98G. The experiment is described as follows: Induction of apoptosis in human T98G cells assessed as cell shrinkage at 1 uM after 48 hrs by DAPI staining. In kind it is functional, cell-based.
The test system of experiment [20] is MCF7. The experiment is described as follows: Induction of apoptosis in human MCF7 cells assessed as cell shrinkage at 1 uM after 48 hrs by DAPI staining. In kind it is functional, cell-based.
Experiment [21] has as its system MCF7. Kind of experiment: Induction of apoptosis in human MCF7 cells assessed as irregularities in cellular shape at 1 uM after 48 hrs by DAPI staining. Type of experiment: functional, cell-based.
For experiment [22], the system named is U-87MG ATCC. Kind of experiment: Induction of apoptosis in human U87 cells assessed as irregularities in cellular shape at 1 uM after 48 hrs by DAPI staining. In kind it is functional, cell-based.
Experiment [23] has as its system T98G. Kind of experiment: Induction of apoptosis in human T98G cells assessed as chromatin condensation at 1 uM after 48 hrs by acridine orange/ethidium bromide staining-based microscopy. In kind it is functional, cell-based. The method, boiled down: as §3
For experiment [24], the system named is MCF7. Kind of experiment: Induction of apoptosis in human MCF7 cells assessed as DNA fragmentation at 1 uM after 48 hrs by DAPI staining. In kind it is functional, cell-based. In outline:
as §4

Experiment [25] has as its system T98G. The experiment is described as follows: Induction of apoptosis in human T98G cells assessed as appearance of autophagolysosomes at 1 uM after 48 hrs by acridine orange/ethidium bromide staining-based microscopy. Type of experiment: functional, cell-based. In outline:
as §3

The test system of experiment [26] is MCF7. Kind of experiment: Induction of apoptosis in human MCF7 cells assessed as membrane blebbing at 1 uM after 48 hrs by DAPI staining. Type of experiment: functional, cell-based.

SMILES strings stand for the structures. The source made the active and inactive calls. The calls are words filed in the database; no cut-off is given here.

In the case of `C/C(=N/NC(=S)Nc1ccccc1)c1ccccn1`, the results for the IC50 (in experiment [1] (read-out: pIC50 (converted)); in the experiment with MCF7 [2] (read-out: pIC50 (converted)); with T98G [3] (read-out: pIC50 (converted))) were 1.4 nM, 0.18 nM and 6.81 nM, respectively.
On to `C/C(=N/NC(=S)Nc1ccccc1F)c1ccccn1`, for which the figures for the IC50 (in [1] (read-out: pIC50 (converted)); in the experiment on MCF7 [2] (read-out: pIC50 (converted)); with T98G [3] (read-out: pIC50 (converted))) were 5 nM, 0.39 nM and 3.1 nM, respectively.
For `C/C(=N/NC(=S)Nc1cccc(F)c1)c1ccccn1` the same measures were 18 nM, 8.99 nM and 12 nM.
As for `C/C(=N/NC(=S)Nc1ccc(F)cc1)c1ccccn1`, the IC50 was 10 nM in experiment [1] (read-out: pIC50 (converted)), 1.2 nM in the experiment on MCF7 [2] (read-out: pIC50 (converted)) and 17 nM in the experiment with T98G [3] (read-out: pIC50 (converted)).
For `C/C(=N/NC(=S)Nc1ccc(Cl)cc1)c1ccccn1` the same measures were 1.7 nM, 8.49 nM and 5.9 nM.
For `C/C(=N/NC(=S)Nc1ccccc1I)c1ccccn1` the same measures were 6.1 nM, 4.1 nM and 8.09 nM.
`C/C(=N/NC(=S)Nc1cccc(I)c1)c1ccccn1`: the values for the IC50 (in experiment [1] (read-out: pIC50 (converted)); with MCF7 [2] (read-out: pIC50 (converted)); with T98G [3] (read-out: pIC50 (converted))) were 83.9 nM, 45 nM and 61 nM, respectively.
With `C/C(=N/NC(=S)Nc1ccc(I)cc1)c1ccccn1`, the IC50 in experiment [1] (read-out: pIC50 (converted)) is 59 nM; in the experiment with MCF7 [2] (read-out: pIC50 (converted)), 6.61 nM; in the experiment with T98G [3] (read-out: pIC50 (converted)) it was 64 nM.
Consider `C/C(=N/NC(=S)Nc1ccccc1[N+](=O)[O-])c1ccccn1`, for which the results for the IC50 (in [1] (read-out: pIC50 (converted)); in the experiment with MCF7 [2] (read-out: pIC50 (converted)); in the experiment on T98G [3] (read-out: pIC50 (converted))) were 4.3 nM, 5.7 nM and 6.61 nM, respectively.
Regarding `C/C(=N/NC(=S)Nc1cccc([N+](=O)[O-])c1)c1ccccn1`, the IC50 in experiment [1] (read-out: pIC50 (converted)) is 69 nM; in the experiment on MCF7 [2] (read-out: pIC50 (converted)) it was 38 nM; with T98G [3] (read-out: pIC50 (converted)), 140 nM.
Consider `C/C(=N/NC(=S)Nc1ccc([N+](=O)[O-])cc1)c1ccccn1`, for which the values for the IC50 (in [1] (read-out: pIC50 (converted)); in the experiment on MCF7 [2] (read-out: pIC50 (converted)); with T98G [3] (read-out: pIC50 (converted))) were 160 nM, 52 nM and 140 nM, respectively.
For `C/C(=N\NC(=S)Nc1ccccc1)c1ccccn1` the same measures were 1.4 nM, 0.18 nM and 6.81 nM.
In the case of `CC(=NNC(=S)Nc1ccccc1)c1ccccn1` (mixture of isomers), the IC50 is 1.4 nM in [1] (read-out: IC50), greater than 10000 nM in [10], 0.18 nM in the experiment on MCF7 [2] (read-out: IC50) and 6.8 nM with T98G [3] (read-out: IC50). Further, the Activity result with U-87MG ATCC [4], in the experiment with MCF7 [2] and in the experiment on T98G [3] was “Dose-dependent effect” each time. In addition, the result with U-87MG ATCC [5], in the experiment with U-87MG ATCC [6], in the experiment on T98G [7], with MCF7 [8], in the experiment with U-87MG ATCC [9] and with U-87MG ATCC [11] was Active. Besides, the outcome in the experiment on U-87MG ATCC [12], with U-87MG ATCC [13], in the experiment with MCF7 [14], with MCF7 [15], in the experiment with T98G [16] and in the experiment on T98G [17] was Active. The result with T98G [18], in the experiment on T98G [19], with MCF7 [20], in the experiment with MCF7 [21], in the experiment with U-87MG ATCC [22] and in the experiment with T98G [23] was Active. In addition, the result with MCF7 [24], with T98G [25] and in the experiment with MCF7 [26] was Active.
Regarding `COc1cc([C@@H]2c3cc4c(cc3[C@@H](O[C@@H]3O[C@@H]5CO[C@@H](C)O[C@H]5[C@H](O)[C@H]3O)[C@H]3COC(=O)[C@H]23)OCO4)cc(OC)c1O` [ETOPOSIDE], the results for the IC50 (in experiment [1] (read-out: IC50); in the experiment on MCF7 [2] (read-out: IC50); with T98G [3] (read-out: IC50)) were 620 nM, 480 nM and 460 nM, respectively.
